Values belong to the compound of their own block, whether it stands above or below them.
Experiments:
[1] = test system: mouse tracheal submucosal glands; test: Measurement of individual submucosal gland fluid secretion in mouse trachea; conditions: 10 μmol/L osthole in serosal bathing solution
Procedure, shortened: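 Cranial segment of freshly excised mouse trachea mounted on a sponge, soaked in Krebs–Henseleit solution, mucosal side up in a humidified 5% CO2/95% air chamber at 37°C. Mucosa cleared with saline, nitrogen-dried, then covered with saline-saturated oil. Some tissues pre-incubated 30 min with 20 μmol/L CFTRinh-172. Gland droplets imaged by reflected-light microscopy after stimulation; secretion rate computed from droplet diameter assuming hemispherical shape.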

[2] = test system: ΔF508-CFTR; test: Potentiation of ΔF508-CFTR; type: cell-based; conditions: ΔF508-CFTR versus wt-CFTR
[3] = biological target: T1, human wt-CFTR (Homo sapiens, UniProt P13569); test: Fluorescence assay of CFTR channel function; type: cell-based; conditions: FRT cells expressing wild-type CFTR, in the presence of 0.1 μmol/L forskolin
[4] = biological target: ΔF508-CFTR; conditions: read-out: affinity in potentiating ΔF508-CFTR; ref Xu et al., 2008; cited from earlier work
[5] = biological target: T1, human wt-CFTR; type: cell-based
[6] = test system: rat colonic mucosa; test: Short-circuit current assay on rat colonic mucosa; conditions: rat distal colonic mucosa

T1 sequence (P13569 whole entry): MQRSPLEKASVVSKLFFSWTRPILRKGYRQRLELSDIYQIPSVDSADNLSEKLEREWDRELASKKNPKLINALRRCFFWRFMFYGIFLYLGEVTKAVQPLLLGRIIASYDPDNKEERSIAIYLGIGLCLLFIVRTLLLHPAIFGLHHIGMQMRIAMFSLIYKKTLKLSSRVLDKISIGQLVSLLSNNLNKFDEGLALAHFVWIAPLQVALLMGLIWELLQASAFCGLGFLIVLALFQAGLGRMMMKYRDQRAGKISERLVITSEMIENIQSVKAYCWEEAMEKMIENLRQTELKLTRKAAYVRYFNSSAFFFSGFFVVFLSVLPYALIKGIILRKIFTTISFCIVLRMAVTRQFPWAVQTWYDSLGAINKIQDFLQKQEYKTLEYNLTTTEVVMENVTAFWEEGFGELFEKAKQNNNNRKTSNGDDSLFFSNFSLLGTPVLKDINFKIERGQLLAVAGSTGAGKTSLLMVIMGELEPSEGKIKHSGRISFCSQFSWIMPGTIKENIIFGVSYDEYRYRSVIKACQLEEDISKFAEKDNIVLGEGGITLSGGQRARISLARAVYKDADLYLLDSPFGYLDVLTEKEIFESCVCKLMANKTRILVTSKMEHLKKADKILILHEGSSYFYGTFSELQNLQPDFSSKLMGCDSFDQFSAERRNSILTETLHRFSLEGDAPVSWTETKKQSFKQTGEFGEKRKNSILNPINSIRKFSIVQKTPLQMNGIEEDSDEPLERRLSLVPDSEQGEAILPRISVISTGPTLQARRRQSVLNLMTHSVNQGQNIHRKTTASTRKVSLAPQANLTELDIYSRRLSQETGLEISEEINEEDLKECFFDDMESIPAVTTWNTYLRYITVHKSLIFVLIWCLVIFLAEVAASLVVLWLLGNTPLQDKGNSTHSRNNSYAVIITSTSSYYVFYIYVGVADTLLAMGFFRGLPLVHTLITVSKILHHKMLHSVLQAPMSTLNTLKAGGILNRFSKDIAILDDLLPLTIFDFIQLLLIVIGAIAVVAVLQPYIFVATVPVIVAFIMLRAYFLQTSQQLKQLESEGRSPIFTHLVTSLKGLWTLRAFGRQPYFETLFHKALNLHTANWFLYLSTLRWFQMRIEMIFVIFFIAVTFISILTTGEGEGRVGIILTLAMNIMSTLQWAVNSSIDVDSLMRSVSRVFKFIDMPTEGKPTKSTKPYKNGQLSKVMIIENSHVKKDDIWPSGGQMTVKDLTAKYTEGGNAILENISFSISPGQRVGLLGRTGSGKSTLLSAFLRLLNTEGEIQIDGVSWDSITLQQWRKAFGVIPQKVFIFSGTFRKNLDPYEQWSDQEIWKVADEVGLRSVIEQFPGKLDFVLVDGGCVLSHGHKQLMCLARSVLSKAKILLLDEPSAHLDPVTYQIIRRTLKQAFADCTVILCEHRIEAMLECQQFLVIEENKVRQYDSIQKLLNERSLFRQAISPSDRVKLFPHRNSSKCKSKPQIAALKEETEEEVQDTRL

Kd [5]: < 0.05 µM
Compound: COc1ccc2ccc(=O)oc2c1CC=C(C)C [osthole]
increase of fluid secretion rate compared to the saline control [1]: 3.34 fold
affinity in potentiating ΔF508-CFTR lower than in activating wt-CFTR [2]: > 200 fold
stimulation of wt-CFTR-mediated I− influx [3]: stimulated wt-CFTR-mediated I^− influx in a concentration-dependent way
Kd [4]: ~10 µM

Compound: COc1cc2ccc(=O)oc2cc1OC [scoparone]
stimulation of wt-CFTR-mediated I− influx [3]: stimulated wt-CFTR-mediated I^− influx in a concentration-dependent way

Compound: O=c1ccc2ccc3occc3c2o1 [isopsoralen]
stimulation of wt-CFTR-mediated I− influx [3]: stimulated wt-CFTR-mediated I^− influx in a concentration-dependent way

block of coumarin-stimulated Cl− current ([5]; CFTRinh-172 at 20 μmol/L): completely blocked the activations
Compound: O=C(O)c1ccc(/C=C2\SC(=S)N(c3cccc(C(F)(F)F)c3)C2=O)cc1 [CFTRinh-172, reference compound]
effect on osthole-stimulated chloride secretion [6]: completely abolished the osthole-stimulated chloride secretion

Compound: CC(C)=CCOc1c2occc2cc2ccc(=O)oc12 [imperatorin]
stimulation of wt-CFTR-mediated I− influx [3]: stimulated wt-CFTR-mediated I^− influx in a concentration-dependent way

Source: article PMC3180640 (Frontiers in Pharmacology, 2011)
